# Results from different studies.
# Protocols differ between the studies behind these lines.
# Read-out: cell growth or viability
SMILES,cell line,technique,tested at,time,notes,measurement,result
COc1cc2c3c(n(CCCNCCO)c(=O)c2cc1OC)-c1nc2c(cc1C3=O)OCO2,SK-N-MC,MTS,,72 h,,IC50,173 nM
CC1(C)CCC(CN2CCN(c3ccc(C(=O)NS(=O)(=O)c4ccc(NCC5CCOCC5)c([N+](=O)[O-])c4)c(Oc4cnc5[nH]ccc5c4)c3)CC2)=C(c2ccc(Cl)cc2)C1,MM.1R,ATP luminescence,,48 h,,IC50,7460 nM
COc1cc2c3c(n(CCCn4ccnc4)c(=O)c2cc1OC)-c1nc2c(cc1C3=O)OCO2,SK-N-MC,MTS,,72 h,,IC50,170 nM
Nc1ccc(/C=C/C(=O)N2CCc3c(oc4c(-c5ccc(F)cc5)cc(-c5ccc(C(=O)N6CCOCC6)nn5)cc34)C2)cn1,Pan02,CCK-8,,72 h,,IC50,570 nM
C=C(F)C(=O)N1CCN(c2nc(OC[C@@H]3CCCN3C)nc3c2CCN(c2cccc4cccc(Cl)c24)C3)C[C@@H]1CC#N,Lu-99,ATP luminescence,,,3D culture,IC50,21.3 nM
Nc1ccc(/C=C/C(=O)N2CCc3c(oc4c(-c5ccc(F)cc5)cc(-c5ccc(C(=O)N6C[C@@H]7[C@H](C6)C7(F)F)nn5)cc34)C2)cn1,Pan02,CCK-8,,72 h,,IC50,300 nM
CC(C)(C)c1cnc(CSc2cnc(NC(=O)C3CCN(CCCCCCCCSc4cccc5c4CN(C4CCC(=O)NC4=O)C5=O)CC3)s2)o1 (stereo not drawn),HuT78,trypan blue,1 µM,48 h,,viability,10.5%
COc1cc(NC(C)CCCN)c2ncccc2c1 (stereo not drawn),SH-SY5Y,resazurin,,,,IC50,> 50000 nM
C#Cc1nc(C2=C(C)C(O)CC2)cs1 (stereo not drawn),HT-1080,,,,,CC50,960 nM
O=C1C(O)=C([C@H]2CC[C@H](c3ccc(Cl)cc3)CC2)C(=O)c2ccccc21,SH-SY5Y,resazurin,,,,IC50,> 50000 nM
CC(C)(C)c1cnc(CSc2cnc(NC(=O)C3CCN(CCCCCSc4cccc5c4CN(C4CCC(=O)NC4=O)C5=O)CC3)s2)o1 (stereo not drawn),HuT78,trypan blue,0.5 µM,48 h,,viability,13.4%
CCN(CC)Cc1cc(Nc2ccnc3cc(Cl)ccc23)ccc1O,SH-SY5Y,resazurin,,,,IC50,17000 nM
COc1cc2c3c(n(CCCNC(C)C)c(=O)c2cc1OC)-c1nc2c(cc1C3=O)OCO2,SK-N-MC,MTS,,72 h,,IC50,150 nM
C[C@H]1[C@H](OC(=O)CCC(=O)O)O[C@@H]2O[C@@]3(C)CC[C@H]4[C@H](C)CC[C@@H]1[C@@]24OO3,SH-SY5Y,resazurin,,,,IC50,4600 nM
C=CC(=O)NC1CCN(c2ncc3ncnc(Nc4ccc(Oc5ccc6c(c5)ncn6C)c(C)c4)c3n2)CC1,SNU668,,,,,EC50,34.9 nM
